The nature of series [1]: melting temperature; fluorescence melt of hairpins on a sequencing array, two-state fit, raised by 9.35 °C to match UV melts. The conditions noted are these: sodium 0.088 M. Summed up:
(§1)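 Melting temperature and folding enthalpy were obtained by bootstrapped two-state fitting. Fits used Cy3 fluorescence of library hairpins with annealed Cy3 and quencher oligos on a sequenced MiSeq flow cell, imaged in 50 mM Na-HEPES pH 8.0, 25 mM NaCl in 2.5 °C steps up to 60 °C and normalised to pre-quench Cy3 and control constructs. Four replicates were combined by inverse-variance weighting, and fitted temperatures were raised by 9.35 °C to match UV melts.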

Series [2] is described as follows: folding enthalpy; higher = less favourable; fluorescence melt of hairpins on a sequencing array, two-state fit. The conditions noted are these: sodium 0.088 M. Summed up: as §1

For GTGCCCGAAAGGGACCAC ((((((....)))..))), in series [1], the Tm came out at 49.5 °C. The folding enthalpy in series [2] is -11.3 kcal/mol.

Take GTGCCGGGAAACCGGTGC (..((((....))))..): the Tm in series [1] stood at 52.7 °C. Further, the folding enthalpy in series [2] is -19.4 kcal/mol.

In the case of GTGCCTCGAAAGAGACAC (((.(((....))).))), in series [1], the Tm amounted to 52.6 °C. Moreover, the folding enthalpy in series [2] was -42.5 kcal/mol.

As for GTGCCTCGAAAGAGCCAC (((.(((....))).))), in series [1], the Tm is 43.2 °C. In series [2], the folding enthalpy is -21 kcal/mol.

Consider GTGCGAGAAATCGCAC ((((((....)))))), for which the Tm in series [1] is 68.2 °C. Moreover, in series [2], the folding enthalpy was -28 kcal/mol.

As to GTGCGAGGAAACTCGTGC (..((((....))))..), in series [1], the Tm was found to be 48.4 °C. In addition, the folding enthalpy in series [2] was -23.3 kcal/mol.

For the sequence GTGCGAGGAAACTTGCGC (.((.((....)).)).), the Tm in series [1] was found to be 46 °C. Moreover, in series [2], the folding enthalpy is -18.1 kcal/mol.

With GTGCGCGAAAGCGCCAC ((((((....))).))), the Tm in series [1] came out at 52.2 °C. Moreover, the folding enthalpy in series [2] was -8.65 kcal/mol.

GTGCGCGAAAGCGGCCAC ((((((....)))..))): the Tm in series [1] worked out at 45.9 °C. Further, in series [2], the folding enthalpy is -11.5 kcal/mol.

For GTGCGCGAAAGCGGGCAC ((((((....)))..))), the Tm in series [1] turned out to be 60.7 °C. Further, the folding enthalpy in series [2] is -15.9 kcal/mol.

In the case of GTGCGCGAAAGCGTACAC ((((((....)))..))), the Tm in series [1] is 60.5 °C. For the same sequence, the folding enthalpy in series [2] is -11.9 kcal/mol.

GTGCGGCCGAAAGGCCAC (((..(((....)))))): the Tm in series [1] was found to be 64.1 °C. Further, the folding enthalpy in series [2] was -10.1 kcal/mol.

In the case of GTGCGGCGAAAGCCCCAC (((.(((....))).))), the Tm in series [1] was determined as 47.6 °C. Besides, the folding enthalpy in series [2] is -23 kcal/mol.

With GTGCGGGGAAACCTGCGC (.((.((....)).)).), the Tm in series [1] came out at 51.9 °C. For the same sequence, the folding enthalpy in series [2] is -26.7 kcal/mol.

For GTGCGTCGAAAGACCCAC (((.(((....))).))), the Tm in series [1] is 45.8 °C. Moreover, the folding enthalpy in series [2] was -26.2 kcal/mol.

As to GTGCGTGGAAACGTGCAC ((((..(....)..)))), in series [1], the Tm amounted to 50.8 °C. Further, the folding enthalpy in series [2] was -25.3 kcal/mol.

In the case of GTGCTACGAAAGTACCAC (((.(((....))).))), the Tm in series [1] came out at 37.8 °C. Also, the folding enthalpy in series [2] is -26 kcal/mol.

Consider GTGCTAGGAAACTAGCAC (((((((....))))))), for which the Tm in series [1] worked out at 65 °C. Also, the folding enthalpy in series [2] is -49.4 kcal/mol.

For GTGCTAGGAAACTAGTAC ((.((((....)))).)), in series [1], the Tm turned out to be 44.9 °C. Besides, in series [2], the folding enthalpy is -33.5 kcal/mol.

As to GTGCTAGGAAACTGGTAC ((.(.((....)).).)), the Tm in series [1] stood at 32.6 °C. Also, the folding enthalpy in series [2] is -18.9 kcal/mol.

GTGCTATCGAAAGATCAC (((..(((....)))))): the Tm in series [1] was 30.6 °C. Besides, the folding enthalpy in series [2] was -13 kcal/mol.

Take GTGCTCCGAAAGGACCAC (((.(((....))).))): the Tm in series [1] is 45 °C. Besides, in series [2], the folding enthalpy was -27.5 kcal/mol.

For GTGCTCGAAAGAGCCCAC ((((((....)))..))), in series [1], the Tm amounted to 35.8 °C. Besides, the folding enthalpy in series [2] is -8.93 kcal/mol.

GTGCTCGAAAGAGTACAC ((((((....)))..))): the Tm in series [1] was 49.7 °C. For the same sequence, the folding enthalpy in series [2] is -14.3 kcal/mol.

Turning to GTGCTCGGAAACGGGCAC ((((.((....)).)))), the Tm in series [1] amounted to 61.4 °C. The folding enthalpy in series [2] is -47 kcal/mol.

As to GTGCTGGAAACAGCAC ((((((....)))))), the Tm in series [1] came out at 67.6 °C. For the same sequence, the folding enthalpy in series [2] was -33.2 kcal/mol.

Turning to GTGCTGGGAAACCAGTGC (..((((....))))..), the Tm in series [1] stood at 47.5 °C. Further, in series [2], the folding enthalpy is -27.9 kcal/mol.

As for GTGCTTGGAAACAGGCAC ((((.((....)).)))), the Tm in series [1] was 53.4 °C. In series [2], the folding enthalpy was -41 kcal/mol.

GTGGAACGAAAGTTCAC (((.(((....)))))): in series [1], the Tm came to 44.9 °C. Besides, the folding enthalpy in series [2] is -11.2 kcal/mol.

Take GTGGAAGAAATTCCAC ((((((....)))))): the Tm in series [1] was determined as 51.8 °C. The folding enthalpy in series [2] was -34.8 kcal/mol.

For the sequence GTGGAAGGAAACTTCCAC (((((((....))))))), the Tm in series [1] was determined as 62 °C. Further, the folding enthalpy in series [2] was -42.7 kcal/mol.

With GTGGAATCGAAAGATCAC (((..(((....)))))), the Tm in series [1] was determined as 33.9 °C. The folding enthalpy in series [2] is -19.2 kcal/mol.

On to GTGGACCGAAAGGTACAC (((.(((....))).))), for which, in series [1], the Tm worked out at 67 °C. The folding enthalpy in series [2] is -30.4 kcal/mol.

For the sequence GTGGACCGAAAGGTCAC (((.(((....)))))), in series [1], the Tm was 53.7 °C. In addition, the folding enthalpy in series [2] was -10.4 kcal/mol.

Take GTGGACCGAAAGGTGCAC (((.(((....))).))): the Tm in series [1] came to 67.3 °C. For the same sequence, the folding enthalpy in series [2] was -24.7 kcal/mol.

On to GTGGACGAAAGTCAACAC ((((((....)))..))), for which the Tm in series [1] is 45.9 °C. Moreover, the folding enthalpy in series [2] was -15.3 kcal/mol.

On to GTGGACGAAAGTCACAC ((((((....))).))), for which the Tm in series [1] is 50 °C. The folding enthalpy in series [2] is -20.9 kcal/mol.

Values taken from the array DNA melting data of Ke et al. (doi:10.1101/2024.01.08.574731).
